How the values were obtained:
[1] = target: T1, C5a anaphylatoxin chemotactic receptor 1 (Homo sapiens, UniProt P21730); experiment: Antagonist activity at human C5a receptor expressed in CHO cells co-expressed with Galpha16 assessed as inhibition of anaphylatoxin C5a-induced intracellular calcium accumulation after 10 mins by FLIPR assay; type: functional, cell-based
T1 sequence (P21730 whole entry): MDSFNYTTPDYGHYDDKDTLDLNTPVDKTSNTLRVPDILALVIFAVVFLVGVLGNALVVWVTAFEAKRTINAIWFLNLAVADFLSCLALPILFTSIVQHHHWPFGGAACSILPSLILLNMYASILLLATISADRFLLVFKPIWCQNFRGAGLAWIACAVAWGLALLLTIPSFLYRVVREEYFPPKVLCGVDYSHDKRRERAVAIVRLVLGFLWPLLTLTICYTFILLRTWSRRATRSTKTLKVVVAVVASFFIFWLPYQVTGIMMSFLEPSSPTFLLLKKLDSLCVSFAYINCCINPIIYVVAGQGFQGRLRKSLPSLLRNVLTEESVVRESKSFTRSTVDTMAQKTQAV

[2] = target: T1, C5a anaphylatoxin chemotactic receptor 1; experiment: Agonist activity at human C5a receptor expressed in CHO cells co-expressed with Galpha16 assessed as effect on anaphylatoxin C5a-induced intracellular calcium accumulation after 10 mins by FLIPR assay; type: functional, cell-based
[3] = target: T1, C5a anaphylatoxin chemotactic receptor 1; experiment: Displacement of [125I]human anaphylatoxin C5a from human C5a receptor expressed in CHO cells co-expressed with Galpha16 after 1 hr; type: cell-based
In short: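 Intact CHO-Gα16-C5aR cells plated at 50,000/well in growth medium with 10% FBS the day before. Medium replaced by HBSS + 20 mM HEPES + 0.1% BSA. Compound added for 10 min at rt, then 0.6 nM 125I-hC5a for 1 h at rt. Cells washed eight times with PBS + 1 mM CaCl2 + 0.1% BSA on a harvester.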

[4] = target: T2, C-X-C chemokine receptor type 3 (Homo sapiens, UniProt P49682); experiment: Inhibition of CXCR3 in human T cells; type: cell-based, T-cell
T2 sequence (P49682 whole entry): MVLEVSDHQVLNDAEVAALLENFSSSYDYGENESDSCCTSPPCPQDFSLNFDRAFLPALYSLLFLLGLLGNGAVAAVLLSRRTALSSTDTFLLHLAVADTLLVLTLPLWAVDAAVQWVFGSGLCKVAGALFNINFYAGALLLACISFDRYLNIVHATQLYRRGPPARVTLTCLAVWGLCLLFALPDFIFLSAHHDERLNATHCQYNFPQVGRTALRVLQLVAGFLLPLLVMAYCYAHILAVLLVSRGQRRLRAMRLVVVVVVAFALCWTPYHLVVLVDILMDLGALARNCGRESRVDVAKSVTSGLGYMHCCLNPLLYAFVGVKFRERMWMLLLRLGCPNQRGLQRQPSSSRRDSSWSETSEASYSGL

[5] = target: C-X-C chemokine receptor type 4 (Homo sapiens, UniProt P61073); experiment: Inhibition of CXCR4 in human T cells; type: cell-based, T-cell
Blood = experiment: Inhibition of anaphylatoxin C5a-induced PMNC shape changes in human whole blood treated 10 mins before anaphylatoxin C5a-induced challenge measured after 40 mins by FACS analysis; type: functional, tissue-based
In short: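 Whole-blood assay. After stimulation, cells fixed with ice-cold 1% paraformaldehyde, then red cells lysed in ice-cold hypotonic buffer for 40 min on ice. Neutrophils gated by forward and side scatter on a flow cytometer. Shape change read as the rise in autofluorescence on the FL2-H channel.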

[6] = Inhibition of anaphylatoxin C5a-induced chemotaxis in human PMNC; type: functional
[7] = target: T1, C5a anaphylatoxin chemotactic receptor 1; experiment: Antagonist activity at C5a receptor in human PMNC assessed as inhibition of anaphylatoxin C5a-induced intracellular calcium accumulation after 10 mins by FLIPR assay; type: functional, cell-based
In short: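 Human neutrophils purified from whole blood on a Ficoll gradient, resuspended in Ca3 dye and plated at 50,000 cells/well in HBSS + 20 mM HEPES + 0.1% BSA. After 1 h at 37 °C, 5% CO2, compound added for 10 min, then 10 nM hC5a. Calcium response recorded on FLIPR.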

P2Y purinoceptor 2 = P2Y purinoceptor 2 (Homo sapiens, UniProt P41231); experiment: Inhibition of human P2Y2 receptor expressed in CHO cells; type: cell-based
Sequence of P2Y purinoceptor 2 (P41231 whole entry): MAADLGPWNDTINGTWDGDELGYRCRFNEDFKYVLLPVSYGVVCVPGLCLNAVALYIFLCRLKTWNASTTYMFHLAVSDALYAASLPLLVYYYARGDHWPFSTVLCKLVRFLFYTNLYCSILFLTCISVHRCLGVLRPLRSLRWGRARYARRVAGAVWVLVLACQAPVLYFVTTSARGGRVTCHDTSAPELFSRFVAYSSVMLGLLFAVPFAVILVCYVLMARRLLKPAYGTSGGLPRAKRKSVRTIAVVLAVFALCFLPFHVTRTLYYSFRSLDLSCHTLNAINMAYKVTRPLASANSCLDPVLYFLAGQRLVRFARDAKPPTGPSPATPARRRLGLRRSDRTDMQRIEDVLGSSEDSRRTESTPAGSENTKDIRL

Sequence of C-X-C chemokine receptor type 4 (P61073 whole entry): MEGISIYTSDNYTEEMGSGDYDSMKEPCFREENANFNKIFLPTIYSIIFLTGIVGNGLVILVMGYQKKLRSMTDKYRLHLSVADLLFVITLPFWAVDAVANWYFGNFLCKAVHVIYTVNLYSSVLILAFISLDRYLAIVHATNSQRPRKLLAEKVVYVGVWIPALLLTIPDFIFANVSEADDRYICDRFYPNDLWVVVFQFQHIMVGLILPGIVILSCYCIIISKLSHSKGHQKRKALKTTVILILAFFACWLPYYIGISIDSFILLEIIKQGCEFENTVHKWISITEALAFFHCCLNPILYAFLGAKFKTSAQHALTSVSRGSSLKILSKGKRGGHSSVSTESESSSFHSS

SMILES	IC50 [1]	EC50 [2]	IC50 [3]	IC50 [4]	IC50 [5]	IC50 (Blood)	IC50 [6]	IC50 [7]	IC50 (P2Y purinoceptor 2)
CN(c1ccccc1N(C)S(=O)(=O)c1ccccc1)S(=O)(=O)c1ccccc1	> 60 µM	> 60 µM	> 60 µM	–	–	–	–	–	–
Cc1ccc(S(=O)(=O)N(C)c2ccc(Cl)cc2C(=O)c2ccccc2)cc1	> 60 µM	> 60 µM	8.7 µM	–	–	–	–	–	–
Cc1ccc(S(=O)(=O)N(C)c2ccccc2N(C)S(=O)(=O)c2ccc(C)cc2)cc1	0.2 µM	> 60 µM	0.2 µM	> 60 µM	> 60 µM	27 µM	5.7 µM	6.7 nM	> 60 µM
Cc1ccc(S(=O)(=O)N(C)c2ccc(Br)cc2C(=O)c2ccccc2)cc1	> 60 µM	> 60 µM	14.6 µM	–	–	–	–	–	–
Cc1ccc(S(=O)(=O)N2CCN(S(=O)(=O)c3ccc(C)cc3)CC2)cc1	> 60 µM	–	–	–	–	–	–	> 60000 nM	–
Cc1ccc(S(=O)(=O)N2Cc3ccccc3CN(S(=O)(=O)c3ccc(C)cc3)c3ccccc32)cc1	> 60 µM	> 60 µM	> 60 µM	–	–	–	–	–	–
Cc1ccc(S(=O)(=O)N(C)c2ccccc2C(=O)N2CCc3ccccc32)cc1	38.3 µM	> 60 µM	44.5 µM	–	–	–	–	–	–
C=CCN(c1ccccc1N(CC=C)S(=O)(=O)c1ccc(C)cc1)S(=O)(=O)c1ccc(C)cc1	0.3 µM	> 60 µM	0.3 µM	> 60 µM	> 60 µM	–	2.5 µM	59 nM	> 60 µM
Cc1ccc(S(=O)(=O)N(C)c2ccccc2C(=O)c2ccsc2)cc1	0.6 µM	> 60 µM	1.7 µM	> 60 µM	> 60 µM	> 60 µM	> 60 µM	400 nM	> 60 µM
Cc1ccc(S(=O)(=O)N2CCN(S(=O)(=O)c3ccc(C)cc3)c3ccccc32)cc1	> 60 µM	> 60 µM	> 60 µM	–	–	–	–	–	–
Cc1ccc(S(=O)(=O)N(CCCN(c2ccccc2)S(=O)(=O)c2ccc(C)cc2)c2ccccc2)cc1	> 60 µM	–	–	–	–	–	–	> 60000 nM	–
CC(=O)c1ccccc1N(C)S(=O)(=O)c1ccc(C)cc1	> 60 µM	> 60 µM	> 60 µM	–	–	–	–	–	–
